Structures are written as SMILES. Calls of active or inactive are those of the source. No cut-off for these calls is given here.

The record followed here is ChEMBL document CHEMBL4613293, “Pyridobenzothiazolones Exert Potent Anti-Dengue Activity by Hampering Multiple Functions of NS5 Polymerase” (ACS Med Chem Lett, 2020).

One series deals with Zika virus. In words: Antiviral activity against Zika virus H/PF/2013 infected in human HuH7 cells assessed as reduction in virus replication incubated for 24 hrs by plaque reduction assay. It counts as functional, organism-based. The note with it: H/PF/2013, Huh-7, 24 h. The method, boiled down: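 ZIKV H/PF/2013 in HuH7 cells, treated 24 h. Titres read by plaque assay. EC50 is the concentration giving 50% inhibition of replication, reported as average ± SD of two independent experiments.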
For orientation: Plaques are areas of infected cells; plaque reduction assays count them against a control.

A short description of series [1]: Selectivity index, ratio of CC50 for human HuH7 cells to EC50 for Dengue virus 2 EDEN 3295 infected in human HuH7 cells. As to conditions: read-out: Ratio CC50/EC50. It counts as toxicity, cell-based. Put shortly: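 Selectivity index is CC50 (CellTiter-Glo, HuH7) divided by EC50 (plaque assay, DENV2 EDEN 3295, 48 h, HuH7).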
Series [2] can be described thus: Cytotoxicity against human HuH7 cells assessed as reduction in cell viability incubated for 48 hrs by CellTiter Glo Luminescent assay. It counts as cell-based, Huh-7. Put shortly: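 HuH7 viability was read by CellTiter-Glo luminescence in parallel with the infection dose–response. CC50 is the concentration reducing viability by 50%.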
Series [3] is described as follows: Selectivity index, ratio of CC50 for human HuH7 cells to EC50 for Zika virus H/PF/2013 infected in human HuH7 cells. It counts as toxicity, cell-based. As to conditions: read-out: Ratio CC50/EC50. Put shortly: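 Selectivity index is CC50 (CellTiter-Glo, HuH7) divided by EC50 (plaque assay, ZIKV H/PF/2013, 24 h, HuH7).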
Series [4] relates to dengue virus type 2. The series is described as follows: Inhibition of Dengue virus NS5 RNA-dependent RNA polymerase assessed as reduction in elongation activity at 30 uM incubated for 1 hr relative to control. The method, boiled down:
(§1)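 Purified recombinant full-length DENV2 NS5 polymerase was tested in two formats: primer-independent (de novo initiation) and primer-dependent (elongation). Compound at a single 30 μM; % inhibition reported.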

Series [5] concerns dengue virus type 2. The series is described as follows: Inhibition of Dengue virus 2 NS5 assessed as reduction in NS5-3' UTR RNA at 25 uM incubated for 1 hr followed by 3' UTR RNA addition and measured after 20 mins by REMSA. The method, boiled down:
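RNA electrophoretic mobility shift with DENV NS5 at 1.28 μM and RNA at 0.16 μM (RNA/NS5 1:8), compound at 25 μM, 37 °C. Order of addition: compound, then NS5, then RNA. Band shift from complex formation scored on gel.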

Series [6] deals with dengue virus type 2. The series is described as follows: Antiviral activity against Dengue virus 2 EDEN 3295 infected in human HuH7 cells assessed as reduction in virus replication incubated for 48 hrs by plaque reduction assay. It counts as functional, organism-based. As to conditions: EDEN 3295, Huh-7, 48 h. The method, boiled down: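 DENV2 EDEN 3295 in human hepatoma HuH7 cells, treated 48 h. Infectious virus quantified by plaque assay. Dose–response from 0.01 to 100 μM after an initial 10 μM screen. EC50 is the concentration giving 50% inhibition of replication, reported as average ± SD of two independent experiments.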

Series [7] has as its system dengue virus type 2. The series is described as follows: Inhibition of Dengue virus NS5 RNA-dependent RNA polymerase assessed as reduction in de novo initiation activity at 30 uM incubated for 1 hr relative to control. The method, boiled down:
as §1

Series [8] can be described thus: Inhibition of Dengue virus NS5 RNA-dependent RNA polymerase assessed as reduction in elongation activity incubated for 1 hr. On the set-up: species or system dengue virus type 2. Put shortly:
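Elongation (primer-dependent) activity of purified recombinant full-length DENV2 NS5 was measured over a concentration series with fluorescence read-out. Compound-only wells corrected for autofluorescence. IC50 is 50% inhibition of elongation, average ± SD from one experiment in duplicate.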

The subject of a further series is dengue virus type 1. In words: Antiviral activity against Dengue virus 1 infected in human HuH7 cells assessed as reduction in virus replication incubated for 48 hrs by plaque reduction assay. It counts as functional, organism-based. As to conditions: Huh-7, 48 h.
A further series relates to dengue virus type 3. In words: Antiviral activity against Dengue virus 3 infected in human HuH7 cells assessed as reduction in virus replication incubated for 48 hrs by plaque reduction assay. It counts as functional, organism-based. As to conditions: Huh-7, 48 h.
Series [9] can be described thus: Inhibition of Dengue virus full length NS2b-NS3/NS5 interaction incubated for 1 hr by ELISA. The method, boiled down: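 Competitive ELISA measuring DENV NS3–NS5 binding across compound concentrations. IC50 reported as average ± SD from one experiment in duplicate.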
(In general: An ELISA detects its analyte on a solid surface through an enzyme-linked reagent.)

In the next series the test system is dengue virus type 4. The series is described as follows: Antiviral activity against Dengue virus 4 infected in human HuH7 cells assessed as reduction in virus replication incubated for 48 hrs by plaque reduction assay. It counts as functional, organism-based. The note with it: Huh-7, 48 h.
In series [10] the test system is dengue virus type 2. In words: Antiviral activity against Dengue virus 2 EDEN 3295 clone 4_R infected in human HuH7 cells assessed as reduction in viral titer over 10 passages incubated for 72 hrs by resistance development assay. It counts as functional, organism-based. As to conditions: EDEN 3295, Huh-7, 72 h. Put shortly: (§2)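 Virus came from HuH7 serial passage under increasing compound concentrations (72 h each, to P10) and was expanded in C6/36 cells. P10 parental DENV2 or resistant-clone virus was then tested dose-dependently in HuH7 cells with 48 h compound treatment, measuring viral inhibition. Single experiment with duplicates.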

In series [11] the test system is dengue virus type 2. In words: Antiviral activity against Dengue virus 2 EDEN 3295 clone 4_R infected in human HuH7 cells assessed as reduction in viral titer at 10 uM over 10 passage incubated for 72 hrs by resistance development assay relative to control. The note with it: EDEN 3295, Huh-7, 72 h. It counts as functional. Put shortly: (§3)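 Resistance selection: DENV2-infected HuH7 cells were passaged under rising compound concentrations, 72 h per passage, up to P10. P10 viruses (parental or resistant clone) were expanded in C6/36 insect cells. Susceptibility was then tested in HuH7 at a single 10 μM dose, read as viral titer reduction versus control. Two independent experiments in duplicate; average ± SD.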

Series [12] has as its system dengue virus type 2. In words: Antiviral activity against Dengue virus 2 EDEN 3295 infected in human HuH7 cells assessed as reduction in viral titer over 10 passages incubated for 72 hrs by resistance development assay. The note with it: EDEN 3295, Huh-7, 72 h. It counts as functional, organism-based. Put shortly: as §2
For series [13], the system named is dengue virus type 2. In words: Antiviral activity against Dengue virus 2 EDEN 3295 infected in human HuH7 cells assessed as reduction in viral titer at 10 uM over 10 passage incubated for 72 hrs by resistance development assay relative to control. It counts as functional. As to conditions: EDEN 3295, Huh-7, 72 h. Put shortly:
as §3

As to `O=C(NCc1ccc(O)cc1)c1cc(-c2ccccc2)c(=O)n2c1sc1ccc(OC3CCCCC3)cc12`, the EC50 (usually the concentration at which the effect is half-maximal) with Zika virus is 1 µM; with dengue virus type 2 [6], 1.8 µM. In addition, the selectivity ratio is more than 50 in series [1] and more than 100 in series [3]. Also, the CC50 – broadly, the concentration that lowers cell viability or growth by half – at 48 h in series [2] is more than 100 µM. The inhibition (as a rule, the change of the read-out against control, counted positive when it falls) in the series with dengue virus type 2 [4] came to 44.8%. For the same compound, the inhibition entry with dengue virus type 2 [5] was “inactive”.

For `O=C(NCc1ccccc1)c1cc(-c2ccccc2)c(=O)n2c1sc1ccc(OC3CCCCC3)cc12`, the inhibition in the series with dengue virus type 2 [4] was found to be 31.2%.

Take `Cn1cc(C(=O)N[C@@H](Cc2ccc(O)cc2)C(=O)O)cc(-c2ccccc2)c1=O`: the inhibition in the series with dengue virus type 2 [7] was determined as 35.6%; with dengue virus type 2 [4], 70.2%.

Take `O=C(N[C@@H](Cc1ccc(O)cc1)C(=O)O)c1cc(-c2ccccc2)c(=O)n(-c2cccc(OC3CCCCC3)c2)c1`: the IC50 (in general, the concentration needed to halve the response being measured) in series [8] turned out to be 81.3 µM. The inhibition came to 36.4% with dengue virus type 2 [7] and 72.1% with dengue virus type 2 [4].

Consider `C#C[C@@]1(O)[C@H](O)[C@@H](CO)O[C@H]1n1ccc2c(N)ncnc21`, for which the EC50 is 0.2 µM in the series with Zika virus and 1 µM with dengue virus type 2 [6]. Moreover, the selectivity ratio is 100 in [1] and more than 100 in [3]. The CC50 at 48 h in series [2] worked out at 100 µM.

As to `O=C(N[C@@H](Cc1cccc(O)c1)C(=O)O)c1cc(-c2ccccc2)c(=O)n2c1sc1ccc(OC3CCCCC3)cc12`, the IC50 in series [8] was 14.5 µM; in [9], 18.1 µM. Besides, the EC50 in the series on dengue virus type 1 was determined as 3.2 µM; in the series with dengue virus type 3, 4.3 µM; in the series on Zika virus, 0.8 µM; in the series on dengue virus type 4, 5.9 µM; in the series with dengue virus type 2 [6], 2.9 µM. Besides, the inhibition was 12.6% in the series on dengue virus type 2 [7] and 94.1% with dengue virus type 2 [4]. Also, the selectivity ratio in series [1] was more than 30; in [3] it was more than 100. Also, in series [2], the CC50 at 48 h is more than 100 µM.

Regarding `O=C(N[C@@H](CO)C(=O)O)c1cc(-c2ccccc2)c(=O)n2c1sc1ccc(OC3CCCCC3)cc12`, in [8], the IC50 worked out at 19.8 µM. The inhibition is 44.8% in the series on dengue virus type 2 [7] and 97.5% in the series on dengue virus type 2 [4].

Consider `O=C(O)CCNC(=O)c1cc(-c2ccccc2)c(=O)n2c1sc1ccc(OC3CCCCC3)cc12`, for which the values for the half-maximal inhibitory concentration (IC50) in [8] and in series [9] were 37.8 µM and 23.7 µM, respectively. The EC50 with dengue virus type 1 was found to be 7 µM; in the series with dengue virus type 3, 7.8 µM; in the series with dengue virus type 2 [10], 11.4 µM; with Zika virus, 1 µM; in the series on dengue virus type 2 [12] it was 5.3 µM; in the series with dengue virus type 4, 6.9 µM. For the same compound, in the series on dengue virus type 2 [6], the EC50 turned out to be 3.5 µM. Further, the selectivity ratio was more than 30 in series [1] and more than 100 in [3]. The CC50 at 48 h in [2] was more than 100 µM. Further, the inhibition at 10 µM is 20% in the series on dengue virus type 2 [11] and 80% in the series on dengue virus type 2 [13]. For the same compound, the inhibition in the series on dengue virus type 2 [4] came out at 77.6%. Moreover, the inhibition entry in the series with dengue virus type 2 [5] was “Active”.

As to `O=c1c(-c2ccccc2)ccc2sc3ccc(OC4CCCCC4)cc3n12`, the inhibition with dengue virus type 2 [4] is 6.3%. For the same compound, the inhibition entry in the series with dengue virus type 2 [5] is “inactive”.

`O=C(N[C@@H](Cc1ccc(O)cc1)C(=O)O)c1cc(-c2ccccc2)c(=O)n2c1sc1ccc(OC3CCCCCC3)cc12`: the values for the IC50 in [8] and in [9] were 9.62 µM and 33.8 µM, respectively. Moreover, the inhibition was determined as 30.5% in the series on dengue virus type 2 [7] and 92.1% with dengue virus type 2 [4]. In addition, the EC50 stood at 1.6 µM in the series on Zika virus and 3.7 µM in the series with dengue virus type 2 [6]. For the same compound, the selectivity ratio in series [1] is 30; in series [3] it was more than 50. The CC50 at 48 h in series [2] is 100 µM.

With `O=C(NCCO)c1cc(-c2ccccc2)c(=O)n2c1sc1ccc(OC3CCCCC3)cc12`, the inhibition with dengue virus type 2 [7] is 10%; with dengue virus type 2 [4], 63.3%. Moreover, the figures for the EC50 in the series with Zika virus and with dengue virus type 2 [6] were 1.8 µM and 1.9 µM, respectively. Besides, the selectivity ratio in series [1] and in [3] was 43 each time. Also, in series [2], the CC50 at 48 h amounted to 86.3 µM.

As to `O=C(N[C@@H](Cc1ccc(O)cc1)C(=O)O)c1cc(-c2ccccc2)c(=O)n2c1sc1ccc(OC3CCCCC3)cc12`, the IC50 in series [8] stood at 9.16 µM; in series [9], 42.4 µM. The EC50 in the series on dengue virus type 1 is 2.8 µM; with dengue virus type 3, 2.8 µM; in the series on Zika virus it was 0.4 µM; with dengue virus type 4, 1.7 µM; with dengue virus type 2 [6], 2.1 µM. Further, the results for the inhibition with dengue virus type 2 [7] and with dengue virus type 2 [4] were 40.7% and 93%, respectively. For the same compound, the selectivity ratio in [1] is more than 50; in series [3], more than 100. The CC50 at 48 h in series [2] was more than 100 µM.
